Source: PMC2193327 (The Journal of Experimental Medicine, 2001)
pIC50: −log10 of the molar value. No end group written: not given here.

Target: HLA-B*3501 (Homo sapiens, UniProt P01889, A329T/A93T/A95T/C349S/D201E/D98Y/E176V/E187L/E204Q/E69T/I218V/K202T/L119I/Q94N/R155S/R180L/S121R/S35A/S48A/T118I/V127L/V306I/V36M/Y140S/Y91F)
Assay type: binding
Procedure, shortened: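 Human 721.221 cells expressing HLA-B*3501 were stripped of bound peptides with mild acid (pH 3.2). They were incubated overnight at 4°C with fluorescein-labelled reference peptide LPSC(FL)ADVEF (250 nM fixed) plus competitor peptides (>80% HPLC purity) from 50 to 0.09 μM. After washing, bound labelled peptide was measured by flow cytometry. IC50 (50% inhibition of reference binding) was taken from exponential regression curves.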

Row | Compound | pIC50
1 | CC(C)C[C@H](NC(=O)CNC(=O)[C@@H](NC(=O)[C@@H](NC(=O)[C@H](C)NC(=O)[C@@H]1CCCN1C(=O)[C@@H](N)CC(C)C)C(C)C)C(C)C)C(=O)N[C@@H](CO)C(=O)N1CCC[C@H]1C(=O)NCC(=O)N[C@@H](CCC(=O)O)C(=O)N[C@@H](CCC(N)=O)C(=O)N[C@@H](CCC(=O)O)C(=O)N[C@@H](Cc1ccc(O)cc1)C(=O)O [LPAVVGLSPGEQEY] | 5.51
2 | APAVVGLSPGEQEY [APAVVGLSPGEQEY] | 5.55
3 | FPSDSWCYF [FPSDSWCYF, reference compound] | 5.39
4 | LAAVVGLSAGEQEY [LAAVVGLSAGEQEY] | 5.77
5 | LAAVVGLSPGEQEY [LAAVVGLSPGEQEY] | 5.59
6 | LGAVVGLSPGEQEY [LGAVVGLSPGEQEY] | 4.76
7 | LMAVVGLSPGEQEY [LMAVVGLSPGEQEY] | 5.19
8 | LPAVVGASPGEQEY [LPAVVGASPGEQEY] | 5.89
9 | LPAVVGLSAGEQEY [LPAVVGLSAGEQEY] | 5.96
10 | LWAVVGLSPGEQEY [LWAVVGLSPGEQEY] | 5.33
